Sampled rows, rich in hits. Any-hit rate of the full collection: about 4.1%.
KCNQ1 inh – blocks the human KCNQ1 potassium channel; P51787; CHO-K1 KCNQ1, FluxOR thallium flux fluorescence; active compounds read high; B-score at 10 µM; actives 1.3% (n = 310,000); AID 2642;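 active = compounds whose thallium flux B-score, printed positive for inhibition, exceeds three library SD while starting fluorescence stays within three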;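 also: channel opened by potassium depolarization with thallium stimulus after 20 min compound exposure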
Cl transport mod – modulates chloride dependent transport by human KCC2. Q9H2X9. KCC2 cells, thallium flux FluoZin-2 fluorescence. B-score of Tl+ flux slope (higher = more flux/activation; lower = inhibition) at 10 µM. actives 2.2% (n = 190,000);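 active = thallium flux slope and its plate-corrected score both differing from the plate sample mean at a set confidence after two filtering rounds, in either direction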;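 also: slope of fluorescence scaled to starting intensity during 10 to 20 s after thallium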
KCNK9 block – blocks the human KCNK9 two-pore domain potassium channel | Q9NPC2 | HEK293 KCNK9, FluxOR thallium flux fluorescence; active compounds read low | B-score at 10 µM | actives 1.2% (n = 310,000) | AID 488922;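 active = ratio B-score over 3 SD below the library mean, with starting fluorescence within 5 SD of its mean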;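 also: negative B-score means less thallium flux so channel inhibition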
Target sequence (Q9NPC2 whole entry, looked up, the tested form may be a part): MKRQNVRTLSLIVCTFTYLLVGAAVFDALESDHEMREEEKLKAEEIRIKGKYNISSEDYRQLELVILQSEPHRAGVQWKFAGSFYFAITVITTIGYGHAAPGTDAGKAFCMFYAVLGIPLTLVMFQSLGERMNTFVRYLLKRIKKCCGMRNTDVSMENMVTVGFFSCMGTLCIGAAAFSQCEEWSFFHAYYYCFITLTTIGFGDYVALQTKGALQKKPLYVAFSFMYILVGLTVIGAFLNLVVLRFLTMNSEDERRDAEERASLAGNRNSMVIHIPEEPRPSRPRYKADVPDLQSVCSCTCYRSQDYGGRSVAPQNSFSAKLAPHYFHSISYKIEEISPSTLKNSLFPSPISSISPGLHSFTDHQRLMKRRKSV
KCNQ1 pot – potentiators or activators of human KCNQ1 potassium channel. P51787. CHO-K1 KCNQ1, thallium flux FluxOR fluorescence; active compounds read high. B-score at 10 µM. actives 0.35% (n = 310,000);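 active = fluorescence ratio B-score, a plate-corrected score, at least three library SD, with initial intensity B-score within 5 SD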
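assay system = KCNQ1-transfected CHO-K1 cells | medium = assay buffer with matched DMSO | probe or stimulus = depolarizing K+/Tl+ stimulus, K2SO4 and Tl2SO4 each 12.5 mM in 5x stock | dosing = single dose | incubation = dye 90 min, compound 20 min, room temperature | detection = kinetic FluxOR fluorescence, 10 s baseline plus 110 s post-stimulus | evaluation = ratio B score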
KCNK3 inh – human KCNK3 channel inhibition, primary screen. O14649. CHO-KCNK3 thallium flux, FluxOR fluorescence; active compounds read low. B-score at 10 µM. actives 0.84% (n = 340,000);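 active = B-score under library mean minus 4 SD, starting fluorescence ratio at most library mean plus 5 SD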;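 also: more negative B-score means stronger inhibition of thallium flux through KCNK3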
Target sequence (O14649 whole entry, looked up): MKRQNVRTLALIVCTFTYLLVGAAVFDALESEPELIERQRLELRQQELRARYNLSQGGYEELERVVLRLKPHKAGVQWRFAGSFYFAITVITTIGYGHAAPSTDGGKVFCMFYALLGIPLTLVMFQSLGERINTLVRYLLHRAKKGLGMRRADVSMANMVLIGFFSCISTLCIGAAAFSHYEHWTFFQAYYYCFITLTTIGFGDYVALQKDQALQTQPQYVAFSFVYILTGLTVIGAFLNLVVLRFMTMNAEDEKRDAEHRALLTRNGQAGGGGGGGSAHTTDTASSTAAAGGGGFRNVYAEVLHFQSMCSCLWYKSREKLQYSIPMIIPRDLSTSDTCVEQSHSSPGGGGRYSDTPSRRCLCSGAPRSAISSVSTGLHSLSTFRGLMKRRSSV
hERG rescue – hERG (human) protection from proarrhythmic block | Q12809 | CHO-hERG, FluxOR thallium flux, dofetilide IC70 present | activation (rescue from dofetilide block), less the hit threshold, % at 10 µM | actives 0.51% (n = 310,000);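 active = activation above the mean of controls blocked by dofetilide plus 5 SD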;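 also: thallium influx through hERG after potassium depolarization seen as dye fluorescence rise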
KCC2 secondary – confirmation of human KCC2 transport modulators. shares compounds with Cl transport mod. HEK293-KCC2, thallium flux, FluoZin2 fluorescence; active compounds read high. normalised thallium flux (F/F0 slope) at 10 µM. actives 15% (n = 3,700);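 active = thallium flux slope above the same plate's solvent-only control mean plus 3 SD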
KCC2 bumet counter – thallium flux despite bumetanide block in KCC2 cells, secondary assay 3. normalized thallium flux at 10 µM. AID 1714. actives 49% (n = 3,700). shares compounds with Cl transport mod. HEK293-KCC2 + bumetanide/ouabain, thallium flux FluoZin2; active compounds read high;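 active = thallium entry rate above the same plate's blocked-transporter control wells by more than 3 SD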;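 also: raw slope of fluorescence over initial fluorescence between 10 and 20 s after thallium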
KCC2 secondary2 – confirmation of human KCC2 transport modulators | normalized thallium flux at 10 µM | HEK293-KCC2, thallium flux FluoZin2 fluorescence; actives lie on both sides; F/F0 rise rate, 10–20 s post-thallium | AID 1715 | shares compounds with Cl transport mod | actives 23% (n = 3,700);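 active = thallium flux slope more than 3 SD above or below the plate's solvent-only control mean, mostly below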;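 also: raw slope with 0.1% DMSO as baseline and bumetanide as block control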
HEK counter1 – parental HEK flux effect, counter-screen | shares compounds with Cl transport mod | HEK293 parental cells, thallium flux FluoZin2, ouabain; baseline-ratio fluorescence slope, 10–20 s after thallium | thallium flux rate (normalised fluorescence) at 10 µM | actives 46% (n = 3,700);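 active = thallium flux rate significantly above the same plate's solvent-only control wells, beyond their mean plus 3 SD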
KCC2 ouabain – KCC2 (human) modulation, ouabain retest; shares compounds with Cl transport mod; HEK293-KCC2, thallium flux FluoZin2 fluorescence; bidirectional: low = inhibitor, high = activator; raw Tl+ flux slope (below DMSO = inhibition, above = activation) at 10 µM; actives 48% (n = 3,700);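 active = thallium flux slope beyond 3 SD from same-plate DMSO control mean in most replicates, usually higher, sometimes lower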;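 also: slope of initial-normalized fluorescence between seconds 10 and 20 after thallium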
HEK counter2 – counter-screen for KCC2 modulators: effect in parental HEK293 cells. shares compounds with Cl transport mod. thallium flux FluoZin-2 fluorescence slope. thallium flux slope at 10 µM. actives 33% (n = 3,700);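 active = thallium flux slope above the same plate's solvent-control mean plus 3 SD in both duplicate wells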;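 also: run without ouabain in cells lacking the KCC2 cotransporter; slope of fluorescence scaled to its starting value between 10 and 20 s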
KCNQ1 inh valid – human KCNQ1 channel inhibition, validation assay | inhibition, % at 10 µM | shares compounds with KCNQ1 inh | actives 93% (n = 1,600) | KCNQ1 cell line, FluxOR thallium flux fluorescence;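 active = primary screen active, with duplicate mean exceeding buffer control mean plus 3 SD of buffer wells, cut at about 28% in these data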;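 also: 0% = buffer control ratio and 100% = XE991 inhibitor control ratio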
CHO Tl flux – activity in parental CHO cells lacking KCNQ1. shares compounds with KCNQ1 inh. parental CHO-K1, FluxOR thallium flux fluorescence ratio; active compounds read low; zero means no signal rise above baseline. fluorescence ratio (Tl flux) at 10 µM. actives 21% (n = 1,600);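 active = mean of duplicate thallium-flux fluorescence ratios in parental host cells more than 5 SD below the buffer control mean, cut at about 0.38 in these data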;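 also: ratio is peak minus minimum fluorescence divided by baseline fluorescence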
KCNQ1 ephys val – confirmation of human KCNQ1 potassium channel inhibitors by electrophysiology | actives 20% (n = 490) | shares compounds with KCNQ1 inh | KCNQ1-CHO cells, automated patch clamp current | calls only at 10 µM;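 active = KCNQ1 current drop exceeding 3 SD of negative control wells, seen in both duplicate runs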;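 also: steady state current during a 2 s step from -80 to +40 mV; negative values mean current inhibition and positive values mean potentiation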
KCNQ2 inh – KCNQ1 inhibitor that also blocks rat KCNQ2 channel; shares compounds with KCNQ1 inh; KCNQ2 cells, FluxOR thallium flux fluorescence; inhibition, % at 10 µM; actives 71% (n = 1,600); AID 651746;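 active = mean percent inhibition of the KCNQ2 thallium signal more than 5 SD above the buffer-only control wells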;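 also: KCNQ2 expressed in CHO cells; 0% = buffer control wells and 100% = XE-991 inhibitor control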
KCNQ1 KCNE1 spec – selectivity of KCNQ1 inhibitors: inhibition of human KCNQ1/KCNE1 channel | actives 77% (n = 1,600) | inhibition, % at 10 µM | AID 652147 | shares compounds with KCNQ1 inh | KCNQ1/KCNE1 cells, FluxOR thallium flux fluorescence;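 active = mean percent inhibition of duplicate wells above the buffer-only control mean plus 3 SD of those controls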;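 also: 0% = buffer only wells and 100% = XE-991 inhibitor control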
KCNK3 confirm – confirmation of human KCNK3 two-pore domain potassium channel inhibitors. ratio percent of control, % at 10 µM. shares compounds with KCNK3 inh. CHO-KCNK3 thallium flux, FluxOR fluorescence; 0% buffer, 100% carvedilol maximal block. actives 99% (n = 2,400). AID 651638;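 active = ratio percent of control, averaged over triplicates, above buffer control mean plus 5 SD, cut at about 64% in these data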;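 also: ratio is the fluorescence rise from min to max over baseline after thallium stimulus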
KCNK3 uninduced – KCNK3 inhibitor counter-screen hit in non-induced cells; shares compounds with KCNK3 inh; non-induced KCNK3 parental cells, FluxOR thallium flux; active compounds read low; thallium flux ratio (lower = more inhibition) at 10 µM; actives 40% (n = 2,400); AID 651747;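 active = thallium flux ratio, averaged over three wells, more than 5 SD below the buffer control mean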;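 also: host cells are CHO cells without KCNK3 induction; ratio is peak minus trough fluorescence over baseline then normalized to buffer controls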
An asterisk follows results filed as active; i = inactive; ? = inconclusive; · = no result given; + = active, no number.

SMILES	KCNQ1 inh	Cl transport mod	KCNK9 block	KCNQ1 pot	KCNK3 inh	hERG rescue	KCNQ1 inh valid	CHO Tl flux	KCNQ2 inh	KCNQ1 KCNE1 spec	others
C(=N\NCc1ccccc1)/c1ccc2ncccc2c1	i	-1.3	i	i	i	-7	·	·	·	·
CCn1c(=O)c(CCC(=O)N2CCN(c3ccccn3)CC2)c(C)c2c(C)nn(-c3ccccc3)c21	7*	·	i	i	i	-10	48*	0.44	93%*	80%*
O=C(Cc1ccc(Br)cc1)NNC(=O)c1cccs1	·	·	·	·	i	·	·	·	·	·
Cc1ccc(N/C(N)=N/c2nc(C)cc(N3CCCCC3)n2)c(C)c1	10*	-1.1	i	i	-12*	-23	91*	0.41	90%*	51%*	KCNQ1 ephys val=+;KCNK3 confirm=116*;KCNK3 uninduced=i
O=C(c1cc(COc2ccc3ncccc3c2)on1)N1CCCCCC1	7*	-1.7	i	i	i	-17	114*	0.49	101%*	i	KCNQ1 ephys val=i
COCCN(Cc1nc(-c2ccc(-c3ccccc3)cc2)oc1C)C(C)C	i	·	i	i	i	-15	·	·	·	·
Cc1ccc(C)c(S(=O)(=O)NCc2ccc(C(=O)N3CCC(Cc4ccccc4)CC3)cc2)c1	7*	0.1	i	i	i	-10	77*	0.44	92%*	95%*
Cc1ccc2[nH]c(C(=O)N3CCC(C(N)=O)CC3)cc2c1	i	·	i	i	i	-4	·	·	·	·
O=c1c(Cc2ccc(Cl)cc2)c(O)ccn1Cc1ccccc1	i	1.8	i	i	i	-7	·	·	·	·
Cc1cccc(NC(=O)CNC(=O)c2ccco2)n1	i	·	i	i	i	-13	·	·	·	·
c1ccc(-c2noc(-c3ccccc3-c3ccccc3)n2)cc1	7*	5.6*	i	i	i	-8	133*	0.4	115%*	194%*	KCC2 secondary=0.0064;KCC2 bumet counter=0.0037;KCC2 secondary2=0.032;HEK counter1=0.0074;KCC2 ouabain=0.019;HEK counter2=0.01;KCNQ1 ephys val=i
c1ccc(-c2csc3ncnc(N4CCN(Cc5ccc6c(c5)OCO6)CC4)c23)cc1	6*	·	i	i	i	-21	110*	0.38	113%*	116%*	KCNQ1 ephys val=i
CC(=O)Nc1ccc2nc3c(=O)n(C)c(=O)n(C)c3nc2c1	8*	0.17	i	i	i	-14	54*	0.4	i	i
COc1ccc(N2CCN(C(=O)CN3C(=O)NC4(CCCCC4C)C3=O)CC2)cc1 (stereo not given)	·	·	·	·	i	·	·	·	·	·
O=C(Nc1ccc(Cl)cn1)C1CCCN1S(=O)(=O)c1ccc(Cl)cc1 (stereo not given)	i	·	i	i	i	2	·	·	·	·	KCC2 secondary=0.0082;KCC2 bumet counter=0.007;KCC2 secondary2=0.033;HEK counter1=?;KCC2 ouabain=0.024;HEK counter2=0.0099
O=C(N/N=C/c1cc(Br)c(O)c(Br)c1)c1cc2c(ccc3ccccc32)o1	15*	·	i	i	-11*	-49	160*	0.32*	130%*	+	KCNK3 confirm=136*;KCNK3 uninduced=0.093*
COc1cc(/C=C(\C#N)c2nc3ccc(C)cc3[nH]2)c([N+](=O)[O-])cc1OC	i	·	i	i	i	-6	·	·	·	·
Cc1ccc(Cl)cc1N1CCN(C(=S)NCCc2ccccc2)CC1	12*	0.074	i	i	-11*	-14	111*	0.4	117%*	108%*	KCNQ1 ephys val=i;KCNK3 confirm=128*;KCNK3 uninduced=0.15*
Cc1cccc(C)c1OCC(O)Cn1c2ccccc2c2ccccc21 (stereo not given)	11*	1.1	i	i	-11*	-16	0	0.46	75%*	i	KCNK3 confirm=116*;KCNK3 uninduced=i
CC1=CC2=NC(=O)/C(=C/c3coc4ccc(Cl)cc4c3=O)C(=N)N2O1	10*	-9.5*	i	i	-9.2*	-13	·	·	·	·	KCC2 secondary=0.004*;KCC2 bumet counter=-0.0043*;KCC2 secondary2=0.015*;HEK counter1=0.00044*;KCC2 ouabain=0.0026*;HEK counter2=0.0026*;KCNK3 confirm=134*;KCNK3 uninduced=0.087*
Cc1nc(Sc2ccccc2)c(C#N)cc1-c1ccccc1	6*	0.058	i	i	i	-17	95*	0.42	105%*	136%*	KCNQ1 ephys val=+
COC(=O)CSc1ccccc1C(=O)OC	i	1.1	i	i	i	-6	·	·	·	·
